In data set [1] the test system is Mycobacterium tuberculosis. Description: Antitubercular activity against Mycobacterium tuberculosis H37Rv assessed as bacterial growth inhibition incubated for 7 days by microplate Alamar blue assay. The format is functional. Conditions: 168 h, time 7 day. In short, it runs like this: (§1)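 MABA: H37Rv or clinical isolates grown to late log phase in 7H9 with 0.2% glycerol, 0.05% Tween 80, 10% ADC; washed, filtered 8 μm, frozen. 2 × 10⁵ CFU per well with twofold compound dilutions, 37 °C; day 7 Tween 80 plus Alamar blue, 16–24 h more, fluorescence ex 530/em 590. MIC = lowest concentration giving ≥90% fluorescence reduction versus bacterium-only controls; RFP, INH, TCA1 controls.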
On the technique in general: Alamar Blue is a resazurin reagent that responds to reducing activity.

For a further data set, the system named is HepG2. The data set is described as follows: Cytotoxicity against human HepG2 cells assessed as reduction in cell viability measured after 48 hrs by MTT assay. The format is cell-based. Conditions: HepG2, 48 h. The gist of the method: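 Threefold serial dilutions gave final concentrations of 64 to 0.26 μg/mL. After 48 h at 37 °C, monolayers were washed with warm HBSS and given fresh medium plus MTT for 4 h. Absorbance was read at 492 nm. IC₅₀ is the concentration giving 50% growth inhibition versus the untreated control.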
In general terms: Tetrazolium dyes change colour on reduction, which living cells bring about.

The test system of data set [2] is Mycobacterium tuberculosis. Description: Antimycobacterial activity against Mycobacterium tuberculosis H37Rv infected in mouse J774.1 cells assessed as change in bacterial colony forming units at 10 ug/ml incubated for 3 days. The format is functional. Conditions: dose 10 µg/ml; time 3 day. The gist of the method: (§2)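 Mouse J774A.1 macrophages infected with M. tuberculosis H37Rv, treated 3 days at final 10 or 5 μg/mL; rifampicin control at 5 μg/mL. Intracellular log10 CFU counted; Δlog10 CFU = untreated minus treated. Triplicate, at least three separate experiments.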

Data set [3] concerns Mycobacterium tuberculosis. The data set is described as follows: Antimycobacterial activity against Mycobacterium tuberculosis H37Rv infected in mouse J774.1 cells assessed as change in bacterial colony forming units at 5 ug/ml incubated for 3 days. The format is functional. Conditions: dose 5 µg/ml; time 3 day. In short, it runs like this: as §2
Data set [4] has as its system Mycobacterium tuberculosis. The data set is described as follows: Antimycobacterial activity against Mycobacterium tuberculosis H37Rv infected in mouse J774.1 cells assessed as reduction in bacterial colony forming units at 10 ug/ml incubated for 3 days (reference value: 5.52 +/- 0.18 log10CFU). Conditions: dose 10 µg/ml; time 3 day. The format is functional. The gist of the method:
as §2

In data set [5] the target is T1, Decaprenylphosphoryl-beta-D-ribose oxidase (Mycobacterium tuberculosis (strain ATCC 25618 / H37Rv)) (UniProt P9WJF1).
T1 sequence (whole entry): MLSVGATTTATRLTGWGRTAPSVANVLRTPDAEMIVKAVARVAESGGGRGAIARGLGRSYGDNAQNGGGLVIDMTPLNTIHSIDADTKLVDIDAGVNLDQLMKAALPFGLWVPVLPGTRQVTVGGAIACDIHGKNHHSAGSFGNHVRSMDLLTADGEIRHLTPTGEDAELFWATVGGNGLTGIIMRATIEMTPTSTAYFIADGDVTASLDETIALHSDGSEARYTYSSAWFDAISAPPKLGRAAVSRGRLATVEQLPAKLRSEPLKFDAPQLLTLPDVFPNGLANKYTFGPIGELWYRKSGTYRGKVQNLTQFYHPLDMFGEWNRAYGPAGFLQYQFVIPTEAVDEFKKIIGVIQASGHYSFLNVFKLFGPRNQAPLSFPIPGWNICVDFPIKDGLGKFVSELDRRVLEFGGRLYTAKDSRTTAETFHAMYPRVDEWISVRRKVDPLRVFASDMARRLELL
The data set is described as follows: Non-covalent inhibition of DprE1 in Mycobacterium tuberculosis H37Rv measured after 7 days by microplate Alamar blue assay. Conditions: time 7.0 day. The gist of the method:
as §1

Data set [6] relates to Mycobacterium tuberculosis. Description: Antimycobacterial activity against Mycobacterium tuberculosis H37Rv infected in mouse J774.1 cells assessed as reduction in bacterial colony forming units at 5 ug/ml incubated for 3 days (reference value: 5.52 +/- 0.18 log10CFU). The format is functional. Conditions: dose 5 µg/ml; time 3 day. In short, it runs like this: as §2
Data set [7] is described as follows: Selectivity index, ratio of IC50 for African green monkey Vero cells to MIC for antitubercular activity against Mycobacterium tuberculosis H37Rv. The format is toxicity. Conditions: read-out: Selectivity Index.
Data set [8] can be described thus: Stability in mouse hepatocytes assessed as parent compound remaining at 1 uM measured after 30 mins by LC-MS/MS analysis. The format is ADME, cell-based, Hepatocyte. Conditions: 0.5 h. In short, it runs like this: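 Hepatocytes from male mice; metabolic stability measured as the amount of parent compound remaining. Concentrations after 30 min incubation were normalized to those at time zero.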

Structures are written as SMILES. Converted amounts (≈) assume the structure as drawn.

Regarding `Cc1ccnc(NC(=O)c2ccsc2NC(=O)c2ccc(C(=O)N3CCCCC3)c(F)c2)n1`, the MIC in data set [1] is above 32 µg/mL.
As usually defined, the IC50 is the point on the concentration scale where inhibition reaches its midpoint. In the case of `COC(=O)NC(=O)c1ccsc1NC(=O)c1ccc(C(=O)N2CCCCC2)cc1`, in the data set with HepG2, the IC50 was above 64 µg/mL. Besides, the Activity is recorded as 0.75 deltalog10CFU in data set [2], 0.46 deltalog10CFU in data set [3], 4.77 log10CFU in data set [4] and 5.06 log10CFU in data set [6]. Also, the MIC is 0.12 µg/mL (≈ 0.289 µM) in data set [5] and above 32 µg/mL in [1].
With `CCOC(=O)NC(=O)c1ccsc1NC(=O)c1ccc(C(=O)N2CCCCC2)c(F)c1`, in the data set with HepG2, the IC50 was above 64 µg/mL. In addition, the Activity in data set [2] came out at 1.34 deltalog10CFU; in data set [3] it was 1.11 deltalog10CFU; in data set [4] it was 4.18 log10CFU; in [6], 4.41 log10CFU. The selectivity ratio in [7] is above 4000.
In the case of `CCOC(=O)NC(=O)c1ccsc1NC(=O)c1ccc(C(=O)N2CCCCC2)s1`, the half-inhibitory concentration (IC50) in the data set on HepG2 is above 64 µg/mL. Besides, the selectivity ratio in data set [7] was above 457.
Turning to `CCOC(=O)NC(=O)c1ccsc1NC(=O)c1nc2ccccc2s1`, the Activity in data set [2] turned out to be 1.16 deltalog10CFU; in data set [3] it was 0.11 deltalog10CFU; in data set [4] it was 4.36 log10CFU; in data set [6] it was 4.91 log10CFU. In addition, in data set [8], the Stability is 79.8%. The selectivity ratio in [7] was 66.
As to `NC(=O)c1ccsc1NC(=O)c1ccc(C(=O)N2CCCCC2)cc1`, the MIC in data set [1] stood at 0.2 µg/mL (≈ 0.56 µM).
For the compound `COC(=O)C1CCN(C(=O)c2ccsc2NC(=O)c2ccc(C(=O)N3CCCCC3)cc2)CC1`, in data set [1], the MIC was above 32 µg/mL.
For `CCOC(=O)NC(=O)c1ccsc1NC(=O)c1ccc(C(=O)N2CCCCC2)cc1`, the concentration for half-maximal inhibition (IC50) with HepG2 was above 64 µg/mL. Also, the Activity is given as 1.07 deltalog10CFU in data set [2], 0.98 deltalog10CFU in [3], 4.45 log10CFU in data set [4] and 4.54 log10CFU in [6]. The compound also returned an MIC in data set [5] of 0.055 µg/mL (≈ 0.128 µM).
As for `Cc1ccnc(NC(=O)c2ccsc2NC(=O)c2ccc(C(=O)N3CCCCC3)cc2)n1`, the selectivity ratio in [7] was above 27. Moreover, the MIC in data set [1] was found to be 0.03 µg/mL (≈ 0.0667 µM).
Regarding `CCOC(=O)NC(=O)c1ccsc1NC(=O)c1coc(C(=O)N2CCCCC2)c1`, the MIC in data set [1] amounted to 37 µg/mL (≈ 88.2 µM).
With `CCNC(=O)NC(=O)c1ccsc1NC(=O)c1ccc(C(=O)N2CCCCC2)cc1`, in [1], the MIC was determined as 0.47 µg/mL (≈ 1.1 µM).
On the same count and under the same terms, the value for `CCOC(=O)NC(=O)c1ccsc1NC(=O)c1cc(C(=O)N2CCCCC2)c[nH]1` was 137 µg/mL (≈ 327 µM).
For the compound `COC(=O)NC(=O)c1ccsc1NC(=O)c1ccc(C(=O)N2CCCCC2)c(F)c1`, the half-inhibitory concentration (IC50) in the data set with HepG2 was above 64 µg/mL. Also, the Activity is listed as 0.93 deltalog10CFU in data set [2], 0.77 deltalog10CFU in data set [3], 4.59 log10CFU in data set [4] and 4.75 log10CFU in data set [6]. In addition, the MIC in data set [1] was 1.94 µg/mL (≈ 4.48 µM).
As to `Cc1cccc(NC(=O)c2ccsc2NC(=O)c2ccc(C(=O)N3CCCCC3)cc2)n1`, the MIC in [1] was determined as 15.5 µg/mL (≈ 34.6 µM).
Consider `Cc1cnc(NC(=O)c2ccsc2NC(=O)c2ccc(C(=O)N3CCCCC3)cc2)s1`, for which the MIC in data set [1] stood at 0.19 µg/mL (≈ 0.418 µM).
Regarding `O=C(Nc1sccc1C(=O)Nc1nccc(C(F)(F)F)n1)c1ccc(C(=O)N2CCCCC2)cc1`, the Activity in data set [2] is recorded as 0.98 deltalog10CFU; in [3], 0.93 deltalog10CFU; in data set [4], 4.54 log10CFU; in [6] it was 4.59 log10CFU. In addition, the selectivity ratio in data set [7] is above 320. The MIC in data set [1] is above 32 µg/mL.
As to `CCCNC(=O)c1ccc(C(=O)Nc2sccc2C(=O)NC(=O)OCC)cc1`, in data set [7], the selectivity ratio was above 320.
As for `CCOC(=O)NC(=O)c1ccsc1NC(=O)c1ccc(C(=O)NC2CCC(C)(C)CC2)cc1`, the MIC in data set [1] was determined as 0.04 µg/mL (≈ 0.0848 µM).
